Measured values of several laboratories.
Target: Tyrosine-protein kinase SYK (SYK, Homo sapiens, UniProt P43405)

Structure (SMILES)	observed	technique	concentration	remaining binding [%]
N[C@H]1CCN(c2nccc(-c3cnn4ncccc34)n2)C1	binding	–	1 µM	81
CSc1cccnc1N1CCN(Cc2nc3ccccc3[nH]2)CC1	cell-free assay	competition with immobilised ligand	1 µM	100
O=C(c1ccc(Nc2ncc(Cl)c(-c3cc4ccccc4s3)n2)cc1)N1CCC(N2CCCC2)CC1	binding	competition with immobilised ligand	1 µM	8.6
c1cnn2ncc(-c3ccnc(N4CCC45COC5)n3)c2c1	binding	–	1 µM	99
CNC(=O)[C@@H]1CC[C@@H](n2c(-c3ccc4cnccc4c3)nc3ccc(C(=O)NCc4cccc(C(N)=O)c4)cc32)C1	binding	competition with immobilised ligand	1 µM	99
CC1CCCN1c1nccc(-c2cnn3ncccc23)n1 (centres unmarked)	binding	–	1 µM	100
Cc1cnc(Nc2ccc(C(=O)N3CCC(N4CCCC4)CC3)cc2)nc1-c1cc2ccccc2s1	binding	competition with immobilised ligand	1 µM	7.7
COc1ncc2cc3ccccc3nc2c1C#N	cell-free assay	competition with immobilised ligand	5 µM	98
C[C@@H]1CN(c2cc(-c3n[nH]c4ccc(OC5(C)CC5)cc34)ncn2)C[C@H](C)O1	cell-free assay	competition with immobilised ligand	0.1 µM	96
Nc1ncc2c(n1)-c1c([nH]c3ccc(C#CC4CC4)cc13)CCCC2	binding	competition with immobilised ligand	1 µM	100
COc1cnc(Nc2cccc(S(N)(=O)=O)c2)nc1N1CCN(c2ccccc2)CC1	binding	competition with immobilised ligand	1 µM	86
Cc1cnn2ncc(-c3ccnc(N(C)C)n3)c2c1	binding	–	1 µM	100
N#CC1(c2ccccn2)CCN(Cc2cc(C(=O)N3CCCC3)c(=O)n3ccccc23)CC1	cell-free assay	competition with immobilised ligand	1 µM	92
O=C(NCCCN1CCOCC1)c1ccc(Nc2ncc(Cl)c(-c3ccc(Cl)s3)n2)cc1	binding	competition with immobilised ligand	1 µM	34
CO[C@H]1CC[C@H](CNc2ccc(S(=O)(=O)NC(=O)c3ccc(N4CCN(CC5=C(c6ccc(Cl)cc6)CC(C)(C)CC5)CC4)cc3Oc3cnc4[nH]ccc4c3)cc2[N+](=O)[O-])CC1	cell-free assay	competition with immobilised ligand	1 µM	62
C[C@H]1CCN(c2nccc(-c3cnn4ncccc34)n2)C1	binding	–	1 µM	82
CCC(=O)N[C@H]1CC[C@@H](C(=O)N(C)c2ccc(-c3nc4ccccc4o3)cc2)C1	cell-free assay	competition with immobilised ligand	1 µM	100
O=C(NCC1CCOCC1)c1n[nH]cc1NC(=O)c1c(F)cccc1F	binding	competition with immobilised ligand	1 µM	100
CN(c1nccc(-c2cnn3ncccc23)n1)C1CC1	binding	–	1 µM	100
Cc1cc(NC(=O)c2cccc(S(F)(F)(F)(F)F)c2)cc(-n2ccn3nc(-c4cccnc4)cc23)c1	cell-free assay	competition with immobilised ligand	1 µM	95.5
